{"source": "ChEMBL document CHEMBL3875205", "about": "“Macrocyclic MEK1/2 inhibitor with efficacy in a mouse model of cardiomyopathy caused by lamin A/C gene mutation” (Bioorg Med Chem, 2017)", "key": {"Mus musculus [1]": {"system": "Mus musculus", "test": "Toxicity in LmnaH222P/H222P mouse model of cardiomyopathy assessed as serum alkaline phosphatase activity at 6 mg/kg/day, po administered 6 days per week via gavage starting from 14 weeks of age up to 20 weeks of age (reference value: 91.5 +/- 6.99 U/L)", "type": "organism-based, Heart", "conditions": "in vivo"}, "[2]": {"test": "Effect on body mass in LmnaH222P/H222P mouse model of cardiomyopathy at 3 mg/kg/day, po administered 6 days per week via gavage starting from 14 weeks of age up to 20 weeks of age (reference value: 23.19 +/- 0.43)", "type": "ADME, organism-based, Heart", "conditions": "in vivo"}, "Mus musculus [3]": {"system": "Mus musculus", "test": "Toxicity in LmnaH222P/H222P mouse model of cardiomyopathy assessed as serum amylase activity at 6 mg/kg/day, po administered 6 days per week via gavage starting from 14 weeks of age up to 20 weeks of age (reference value: 1102 +/- 53.63 U/L)", "type": "organism-based, Heart", "conditions": "in vivo"}, "Mus musculus [4]": {"system": "Mus musculus", "test": "Nephrotoxicity in LmnaH222P/H222P mouse model of cardiomyopathy assessed as interstitial nephritis at 3 to 6 mg/kg/day, po administered 6 days per week via gavage starting from 14 weeks of age up to 20 weeks of age by hematoxylin and eosin staining based assay", "type": "toxicity, organism-based", "conditions": "in vivo", "outline": "(§1)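 Liver, kidney and spleen from male Lmna H222P/H222P mice given vehicle or 3 or 6 mg/kg/day by gavage 6 days/week from 14 to 20 weeks. Tissues were fixed in 4% formaldehyde for 48 h, paraffin-embedded, sectioned at 5 μm and stained with hematoxylin and eosin. Findings were recorded for each individual sample.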"}, "Mus musculus [5]": {"system": "Mus musculus", "test": "Protective activity in LmnaH222P/H222P mouse model of cardiomyopathy assessed as mean survival days at 6 mg/kg, po administered 6 days per week via gavage starting from 10 weeks of age continued up to mouse death (reference value: 202 day)", "type": "functional, Heart"}, "Mus musculus [6]": {"system": "Mus musculus", "test": "Toxicity in LmnaH222P/H222P mouse model of cardiomyopathy assessed as blood urea nitrogen level at 6 mg/kg/day, po administered 6 days per week via gavage starting from 14 weeks of age up to 20 weeks of age (reference value: 17.98 +/- 0.94 mg/dl)", "type": "organism-based, Heart", "conditions": "in vivo"}, "Mus musculus [7]": {"system": "Mus musculus", "test": "Protective activity in LmnaH222P/H222P mouse model of cardiomyopathy assessed as mean survival days at 3 mg/kg, po administered 6 days per week via gavage starting from 10 weeks of age continued up to mouse death (reference value: 202 day)", "type": "functional, Heart"}, "Mus musculus [8]": {"system": "Mus musculus", "test": "Toxicity in LmnaH222P/H222P mouse model of cardiomyopathy assessed as serum alanine aminotransferase activity at 3 mg/kg/day, po administered 6 days per week via gavage starting from 14 weeks of age up to 20 weeks of age (reference value: 56 +/- 10.55 U/L)", "type": "organism-based, Heart", "conditions": "in vivo"}, "Mus musculus [9]": {"system": "Mus musculus", "test": "Toxicity in LmnaH222P/H222P mouse model of cardiomyopathy assessed as ratio of blood urea nitrogen to serum creatinine at 3 mg/kg/day, po administered 6 days per week via gavage starting from 14 weeks of age up to 20 weeks of age (reference value: 20.14 +/- 1.25)", "type": "organism-based, Heart", "conditions": "in vivo"}, "Mus musculus [10]": {"system": "Mus musculus", "test": "Toxicity in LmnaH222P/H222P mouse model of cardiomyopathy assessed as total bilirubin content in serum at 6 mg/kg/day, po administered 6 days per week via gavage starting from 14 weeks of age up to 20 weeks of age (reference value: 0.36 +/- 0.02 mg/L)", "type": "organism-based, Heart", "conditions": "in vivo"}, "Mus musculus [11]": {"system": "Mus musculus", "test": "Toxicity in LmnaH222P/H222P mouse model of cardiomyopathy assessed as serum creatinine level at 6 mg/kg/day, po administered 6 days per week via gavage starting from 14 weeks of age up to 20 weeks of age (reference value: 0.45 +/- 0.01 mg/dl)", "type": "organism-based, Heart", "conditions": "in vivo"}, "Mus musculus [12]": {"system": "Mus musculus", "test": "Toxicity in LmnaH222P/H222P mouse model of cardiomyopathy assessed as appearance of hemosiderin-laden macrophages in spleen at 3 to 6 mg/kg/day, po administered 6 days per week via gavage starting from 14 weeks of age up to 20 weeks of age by hematoxylin and eosin staining based assay", "type": "organism-based", "conditions": "in vivo", "outline": "as §1"}, "Mus musculus [13]": {"system": "Mus musculus", "test": "Toxicity in LmnaH222P/H222P mouse model of cardiomyopathy assessed as ratio of blood urea nitrogen to serum creatinine at 6 mg/kg/day, po administered 6 days per week via gavage starting from 14 weeks of age up to 20 weeks of age (reference value: 20.14 +/- 1.25)", "type": "organism-based, Heart", "conditions": "in vivo"}, "Mus musculus [14]": {"system": "Mus musculus", "test": "Toxicity in LmnaH222P/H222P mouse model of cardiomyopathy assessed as total bilirubin content in serum at 3 mg/kg/day, po administered 6 days per week via gavage starting from 14 weeks of age up to 20 weeks of age (reference value: 0.36 +/- 0.02 mg/L)", "type": "organism-based, Heart", "conditions": "in vivo"}, "Mus musculus [15]": {"system": "Mus musculus", "test": "Toxicity in LmnaH222P/H222P mouse model of cardiomyopathy assessed as blood urea nitrogen level at 3 mg/kg/day, po administered 6 days per week via gavage starting from 14 weeks of age up to 20 weeks of age (reference value: 17.98 +/- 0.94 mg/dl)", "type": "organism-based, Heart", "conditions": "in vivo"}, "Mus musculus [16]": {"system": "Mus musculus", "test": "Toxicity in LmnaH222P/H222P mouse model of cardiomyopathy assessed as serum amylase activity at 3 mg/kg/day, po administered 6 days per week via gavage starting from 14 weeks of age up to 20 weeks of age (reference value: 1102 +/- 53.63 U/L)", "type": "organism-based, Heart", "conditions": "in vivo"}, "[17]": {"target": "Dual specificity mitogen-activated protein kinase kinase; MEK1/2 (Homo sapiens, UniProt P36507+Q02750)", "test": "Inhibition of MEK1/2 in human HT-29 cells assessed as reduction in cell proliferation after 72 hrs by CellTiter-Glo assay", "type": "cell-based", "outline": "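HT-29 cells were plated at 2,000/well in DMEM or RPMI with 10% FBS and left overnight at 37°C, 5% CO2. Medium was replaced with compound at 3-fold dilutions from 3.3 µM to 4.5 nM. After 72 h, viability was read by CellTiter-Glo luminescence and IC50 calculated.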"}, "Mus musculus [18]": {"system": "Mus musculus", "test": "Toxicity in LmnaH222P/H222P mouse model of cardiomyopathy assessed as serum alkaline phosphatase activity at 3 mg/kg/day, po administered 6 days per week via gavage starting from 14 weeks of age up to 20 weeks of age (reference value: 91.5 +/- 6.99 U/L)", "type": "organism-based, Heart", "conditions": "in vivo"}, "Mus musculus [19]": {"system": "Mus musculus", "test": "Toxicity in LmnaH222P/H222P mouse model of cardiomyopathy assessed as serum creatinine level at 3 mg/kg/day, po administered 6 days per week via gavage starting from 14 weeks of age up to 20 weeks of age (reference value: 0.45 +/- 0.01 mg/dl)", "type": "organism-based, Heart", "conditions": "in vivo"}, "Mus musculus [20]": {"system": "Mus musculus", "test": "Hepatotoxicity in LmnaH222P/H222P mouse model of cardiomyopathy assessed as cholestasis at 3 to 6 mg/kg/day, po administered 6 days per week via gavage starting from 14 weeks of age up to 20 weeks of age by hematoxylin and eosin staining based assay", "type": "toxicity, organism-based", "conditions": "in vivo", "outline": "as §1"}, "Mus musculus [21]": {"system": "Mus musculus", "test": "Hepatotoxicity in LmnaH222P/H222P mouse model of cardiomyopathy assessed as hepatocyte necrosis at 3 to 6 mg/kg/day, po administered 6 days per week via gavage starting from 14 weeks of age up to 20 weeks of age by hematoxylin and eosin staining based assay", "type": "toxicity, organism-based", "conditions": "hepatocytes", "outline": "as §1"}, "[22]": {"test": "Effect on body mass in LmnaH222P/H222P mouse model of cardiomyopathy at 6 mg/kg/day, po administered 6 days per week via gavage starting from 14 weeks of age up to 20 weeks of age (reference value: 23.19 +/- 0.43)", "type": "ADME, organism-based, Heart", "conditions": "in vivo"}, "Mus musculus [23]": {"system": "Mus musculus", "test": "Toxicity in LmnaH222P/H222P mouse model of cardiomyopathy assessed as serum alanine aminotransferase activity at 6 mg/kg/day, po administered 6 days per week via gavage starting from 14 weeks of age up to 20 weeks of age (reference value: 56 +/- 10.55 U/L)", "type": "organism-based, Heart", "conditions": "in vivo"}, "Mus musculus [24]": {"system": "Mus musculus", "test": "Hepatotoxicity in LmnaH222P/H222P mouse model of cardiomyopathy assessed as inflammation at 3 to 6 mg/kg/day, po administered 6 days per week via gavage starting from 14 weeks of age up to 20 weeks of age by hematoxylin and eosin staining based assay", "type": "toxicity, organism-based", "conditions": "in vivo", "outline": "as §1"}, "Mus musculus [25]": {"system": "Mus musculus", "test": "Nephrotoxicity in LmnaH222P/H222P mouse model of cardiomyopathy assessed as glomeruli abnormalities at 3 to 6 mg/kg/day, po administered 6 days per week via gavage starting from 14 weeks of age up to 20 weeks of age by hematoxylin and eosin staining based assay", "type": "toxicity, organism-based", "conditions": "in vivo", "outline": "as §1"}}}
{"compound": "O=S1(=O)Nc2c(cc(F)c(F)c2Nc2ccc(I)cc2F)OCC(O)C(O)CC12CC2", "note": "(single isomer, unassigned; form 1)", "values": [{"measurement": "Activity", "setting": "Mus musculus [1]", "result": 113, "unit": "U/L"}, {"measurement": "Activity", "setting": "[2]", "result": 24.06}, {"measurement": "Activity", "setting": "Mus musculus [3]", "result": 1086, "unit": "U/L"}, {"measurement": "Activity", "setting": "Mus musculus [4]", "result": "Non-Toxic"}, {"measurement": "MSD", "setting": "Mus musculus [5]", "result": 225, "unit": "days"}, {"measurement": "Activity", "setting": "Mus musculus [6]", "result": 19.12, "unit": "mg/dL"}, {"measurement": "MSD", "setting": "Mus musculus [7]", "result": 225, "unit": "days"}, {"measurement": "Activity", "setting": "Mus musculus [8]", "result": 69.6, "unit": "U/L"}, {"measurement": "Ratio", "setting": "Mus musculus [9]", "result": 19.66}, {"measurement": "Activity", "setting": "Mus musculus [10]", "result": 0.37, "unit": "mg/L"}, {"measurement": "Activity", "setting": "Mus musculus [11]", "result": 0.46, "unit": "mg/dL"}, {"measurement": "Activity", "setting": "Mus musculus [12]", "result": "Non-Toxic"}, {"measurement": "Ratio", "setting": "Mus musculus [13]", "result": 20.77}, {"measurement": "Activity", "setting": "Mus musculus [14]", "result": 0.32, "unit": "mg/L"}, {"measurement": "Activity", "setting": "Mus musculus [15]", "result": 18.04, "unit": "mg/dL"}, {"measurement": "Activity", "setting": "Mus musculus [16]", "result": 1372, "unit": "U/L"}, {"measurement": "IC50", "setting": "[17]", "result": 16, "unit": "nM"}, {"measurement": "Activity", "setting": "Mus musculus [18]", "result": 104.5, "unit": "U/L"}, {"measurement": "Activity", "setting": "Mus musculus [19]", "result": 0.46, "unit": "mg/dL"}, {"measurement": "Activity", "setting": "Mus musculus [20]", "result": "Non-Toxic"}, {"measurement": "Activity", "setting": "Mus musculus [21]", "result": "Non-Toxic"}, {"measurement": "Activity", "setting": "[22]", "result": 22.93}, {"measurement": "Activity", "setting": "Mus musculus [23]", "result": 69.6, "unit": "U/L"}, {"measurement": "Activity", "setting": "Mus musculus [24]", "result": "Non-Toxic"}, {"measurement": "Activity", "setting": "Mus musculus [25]", "result": "Non-Toxic"}]}
